ChEMBL document CHEMBL2062388, “Integrated virtual screening for the identification of novel and selective peroxisome proliferator-activated receptor (PPAR) scaffolds” (J Med Chem, 2012)
Active and inactive are the calls of the source. The rule behind the calls is not given here.

How the values were obtained:
[1] = Octanol-water partition coefficient, log P of the compound; assay type: physicochemical
[2] = molecular target: T1, Peroxisome proliferator-activated receptor gamma (Homo sapiens) (UniProt P37231); experiment: Binding affinity to PPARgamma LBD at >= 100 uM by fluorescence polarization based competitive binding assay
T1 sequence (whole entry): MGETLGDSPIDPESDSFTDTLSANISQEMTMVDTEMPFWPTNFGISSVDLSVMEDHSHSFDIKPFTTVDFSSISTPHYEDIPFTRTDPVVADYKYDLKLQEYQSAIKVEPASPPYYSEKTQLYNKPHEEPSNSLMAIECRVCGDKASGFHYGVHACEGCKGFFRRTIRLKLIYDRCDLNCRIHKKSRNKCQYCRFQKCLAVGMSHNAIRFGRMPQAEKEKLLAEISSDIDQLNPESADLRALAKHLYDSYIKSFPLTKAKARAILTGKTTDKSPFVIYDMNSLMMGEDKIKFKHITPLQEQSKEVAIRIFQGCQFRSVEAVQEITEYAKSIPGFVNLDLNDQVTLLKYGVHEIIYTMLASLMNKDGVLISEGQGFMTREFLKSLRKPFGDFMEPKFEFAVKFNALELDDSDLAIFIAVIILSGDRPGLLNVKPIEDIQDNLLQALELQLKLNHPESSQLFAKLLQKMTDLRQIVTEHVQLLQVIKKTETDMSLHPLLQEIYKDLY

[3] = molecular target: T1, Peroxisome proliferator-activated receptor gamma (Homo sapiens); experiment: Displacement of pan-PPAR fluormone from PPARgamma LBD at >= 100 uM by TR-FRET based LanthaScreen assay
[4] = molecular target: T2, Peroxisome proliferator-activated receptor alpha (Homo sapiens, UniProt Q07869); experiment: Displacement of pan-PPAR fluormone from PPARalpha LBD by TR-FRET based LanthaScreen assay
T2 sequence (Q07869 whole entry): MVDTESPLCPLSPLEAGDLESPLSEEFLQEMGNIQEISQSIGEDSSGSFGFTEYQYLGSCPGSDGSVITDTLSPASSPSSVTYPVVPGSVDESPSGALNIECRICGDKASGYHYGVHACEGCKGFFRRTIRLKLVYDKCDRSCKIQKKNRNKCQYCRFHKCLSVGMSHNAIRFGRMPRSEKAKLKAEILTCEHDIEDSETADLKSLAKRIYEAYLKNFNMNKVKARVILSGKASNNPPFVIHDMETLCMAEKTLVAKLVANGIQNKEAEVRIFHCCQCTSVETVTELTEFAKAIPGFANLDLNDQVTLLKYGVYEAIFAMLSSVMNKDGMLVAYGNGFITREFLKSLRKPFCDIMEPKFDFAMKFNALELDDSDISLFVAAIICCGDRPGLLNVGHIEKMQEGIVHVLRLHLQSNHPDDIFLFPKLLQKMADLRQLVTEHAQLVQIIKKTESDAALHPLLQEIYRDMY

[5] = molecular target: T3, Peroxisome proliferator-activated receptor gamma (Homo sapiens, UniProt P37231); experiment: Binding affinity to PPARgamma LBD by fluorescence polarization based competitive binding assay
T3 sequence (P37231 whole entry): T1 sequence (whole entry)

[6] = molecular target: T3, Peroxisome proliferator-activated receptor gamma; experiment: Displacement of pan-PPAR fluormone from PPARgamma LBD by TR-FRET based LanthaScreen assay
[7] = molecular target: T1, Peroxisome proliferator-activated receptor gamma (Homo sapiens); experiment: (§1) Agonist activity at PPARgamma LBD in human 293H DA cells after 16 hrs by TR-FRET activation reporter assay; assay type: functional, cell-based
Procedure, shortened: (§2)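 GeneBLAzer PPARγ 293H DA cells plated at 30 000 cells/well, exposed to compound (0.1 to 10 000 nM; 0.1% DMSO final) for approximately 16 h. LiveBLAzer-FRET B/G substrate loaded for 2 h, then fluorescence read at 460 and 530 nm. […] EC50 from sigmoidal varying-slope fit. Triplicates, at least two independent experiments.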

[8] = molecular target: T3, Peroxisome proliferator-activated receptor gamma; experiment: as §1; assay type: functional, cell-based; procedure, shortened: as §2
[9] = molecular target: T1, Peroxisome proliferator-activated receptor gamma (Homo sapiens); experiment: Agonist activity at PPARgamma LBD in human 293H DA cells after 16 hrs by TR-FRET activation reporter assay relative to rosiglitazone; assay type: functional, cell-based; procedure, shortened: as §2
[10] = molecular target: T4, Peroxisome proliferator-activated receptor delta (Homo sapiens, UniProt Q03181); experiment: Displacement of pan-PPAR fluormone from PPARdelta LBD by TR-FRET based LanthaScreen assay
T4 sequence (Q03181 whole entry): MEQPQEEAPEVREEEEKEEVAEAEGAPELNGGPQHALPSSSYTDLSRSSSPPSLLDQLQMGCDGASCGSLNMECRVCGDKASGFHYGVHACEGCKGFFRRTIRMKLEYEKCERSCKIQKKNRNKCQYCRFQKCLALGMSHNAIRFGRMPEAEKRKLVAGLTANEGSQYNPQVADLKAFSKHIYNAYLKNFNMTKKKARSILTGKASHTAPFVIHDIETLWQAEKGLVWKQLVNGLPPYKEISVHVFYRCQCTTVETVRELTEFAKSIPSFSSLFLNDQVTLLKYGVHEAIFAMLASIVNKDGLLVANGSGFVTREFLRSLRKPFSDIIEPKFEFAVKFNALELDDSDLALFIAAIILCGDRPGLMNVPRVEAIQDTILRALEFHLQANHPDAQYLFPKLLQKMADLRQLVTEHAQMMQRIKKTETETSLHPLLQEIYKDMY

[11] = molecular target: PPAR delta/gamma (Homo sapiens) (UniProt P37231+Q03181); experiment: Selectivity ratio of EC50 for PPARdelta LBD to EC50 for PPARgamma LBD
[12] = molecular target: T5, Peroxisome proliferator-activated receptor alpha (Homo sapiens) (UniProt Q07869); experiment: Displacement of pan-PPAR fluormone from PPARalpha LBD at >= 100 uM by TR-FRET based LanthaScreen assay
T5 sequence (whole entry): T2 sequence (Q07869 whole entry)

Homo sapiens = organism: Homo sapiens; experiment: Selectivity ratio of EC50 for PPARalpha LBD to EC50 for PPARgamma LBD

| SMILES | logP [1] | inhibition [2] | inhibition [3] | EC50 ([4]; read-out: EC50) | EC50 [5] | EC50 [6] | Activity [7] | EC50 [8] | Emax [9] | EC50 [10] | Ratio EC50 [11] | inhibition [12] | EC50 [4] | Ratio EC50 (Homo sapiens) |
| --- | --- | --- | --- | --- | --- | --- | --- | --- | --- | --- | --- | --- | --- | --- |
| CC(C)(Sc1ccc(CCN(CCCCC2CCCCC2)C(=O)NC2CCCCC2)cc1)C(=O)O [GW7647] | 8.02 | inactive | inactive | – | – | – | – | – | – | – | – | – | – | – |
| CN(CCOc1ccc(C[C@H](Nc2ccccc2C(=O)c2ccccc2)C(=O)O)cc1)c1ccccn1 | 5.23 | – | – | – | – | – | – | – | – | – | – | – | – | – |
| Cc1cc(SCc2sc(-c3ccc(C(F)(F)F)c(F)c3)nc2C)ccc1OCC(=O)O | 5.95 | inactive | inactive | 0.92 µM | – | – | – | – | – | – | – | – | – | – |
| CCOC(=O)c1sc(N2C(=O)C(O)=C(C(=O)c3cccs3)C2c2ccc(C)o2)nc1C (stereo unspecified) | 2.39 | – | – | – | 2400 nM | 2400 nM | Dose-dependent effect | 594 nM | 77.5% | 26 µM | 10.8 | inactive | – | – |
| O=C1NC(=S)NC(=O)C1=Cc1ccc(OCc2ccccc2)c(Cl)c1 | 3.11 | – | – | – | 325 nM | 215 nM | Dose-dependent effect | 467 nM | 91.6% | – | – | – | Not Active | – |
| CN(CCOc1ccc(CC2SC(=O)NC2=O)cc1)c1ccccn1 (stereo unspecified) [ROSIGLITAZONE] | 2.62 | – | – | – | – | – | – | – | – | – | – | inactive | – | – |
| O=C(Nn1cc([N+](=O)[O-])cn1)c1cccc(COc2ccc(Br)cc2)c1 | 3.71 | – | – | 11.4 µM | 5450 nM | 5450 nM | Dose-dependent effect | 682 nM | 68.7% | 21 µM | 4 | – | – | 2 |
